Experimental data: ChEMBL document CHEMBL1125894, “Dual-action cephalosporins: cephalosporin 3'-quaternary ammonium quinolones” (1991)
≈ marks a conversion by molar mass, not a printed value. Where “and” joins values, the source holds several entries; their conditions need not be identical. Identical values can stand only once.

How the values were obtained:
Streptococcus pneumoniae [1] = experiment: In vivo activity in murine against Streptococcus pneumoniae 6301 infection after sc administration.; assay type: functional
Outline: (§1)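 Mouse protection test in CD1 Swiss albino mice (18–20 g). Mice were infected intraperitoneally with 0.5 mL of a diluted bacterial suspension, then treated within 5 min with one 1.0 mL subcutaneous dose at the dorsal base of the neck. Doses ranged from 0.05 to 250 mg/kg, with six mice per group. ED50 was calculated by the Reed–Muench method.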

Pseudomonas aeruginosa [2] = experiment: In vivo activity in murine against Pseudomonas aeruginosa 5712 infection after sc administration.; assay type: functional
Outline: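 Mouse protection test in CD1 Swiss albino mice (18–20 g) infected intraperitoneally with 0.5 mL of diluted P. aeruginosa suspension. Mice received 1.0 mL subcutaneously at the neck base within 5 min of infection and a second treatment 3 h after infection. Doses ranged from 0.05 to 250 mg/kg, with six mice per group. ED50 was calculated by the Reed–Muench method.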

Escherichia coli [3] = experiment: In vivo activity in murine against Escherichia coli 257 infection after sc administration.; assay type: functional; outline: as §1
Staphylococcus aureus [4] = experiment: In vivo activity in murine against Staphylococcus aureus Smith (MS) infection after sc administration.; assay type: functional; outline: as §1
Klebsiella pneumoniae [5] = experiment: In vivo activity in murine against Klebsiella pneumoniae A infection after sc administration.; assay type: functional; outline: as §1
Enterobacter cloacae [6] = experiment: In vivo activity in murine against Enterobacter cloacae 5699 infection after sc administration.; assay type: functional; outline: as §1
Serratia marcescens [7] = experiment: In vivo activity in murine against Serratia marcescens SM infection after sc administration.; assay type: functional; outline: as §1
Streptococcus pyogenes [8] = experiment: In vivo activity in murine against Streptococcus pyogenes 4 infection after sc administration.; assay type: functional; outline: as §1
Citrobacter freundii [9] = experiment: In vivo activity in murine against Citrobacter freundii BS#16 infection after sc administration.; assay type: functional
Outline: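 CD1 Swiss albino mice (18–20 g) infected intraperitoneally with 0.5 mL diluted bacterial culture suspension. Single subcutaneous treatment within 5 min, 1.0 mL at dorsal base of neck, serial dilutions spanning 0.05–250 mg/kg. Six mice per treatment and control group. ED50 (50% protective dose) derived by Reed and Muench method.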

Staphylococcus aureus [10] = experiment: In vivo activity in murine against Staphylococcus aureus 753(MR) infection after sc administration.; assay type: functional; outline: as §1
[11] = target: T1, Penicillin-binding protein 1B (Escherichia coli K-12) (UniProt P02919); experiment: Concentration required for 90% inhibition against 90 kDa penicillin-binding protein 1b binding using [14C]-Pen G as the radioligand.
T1 sequence (whole entry): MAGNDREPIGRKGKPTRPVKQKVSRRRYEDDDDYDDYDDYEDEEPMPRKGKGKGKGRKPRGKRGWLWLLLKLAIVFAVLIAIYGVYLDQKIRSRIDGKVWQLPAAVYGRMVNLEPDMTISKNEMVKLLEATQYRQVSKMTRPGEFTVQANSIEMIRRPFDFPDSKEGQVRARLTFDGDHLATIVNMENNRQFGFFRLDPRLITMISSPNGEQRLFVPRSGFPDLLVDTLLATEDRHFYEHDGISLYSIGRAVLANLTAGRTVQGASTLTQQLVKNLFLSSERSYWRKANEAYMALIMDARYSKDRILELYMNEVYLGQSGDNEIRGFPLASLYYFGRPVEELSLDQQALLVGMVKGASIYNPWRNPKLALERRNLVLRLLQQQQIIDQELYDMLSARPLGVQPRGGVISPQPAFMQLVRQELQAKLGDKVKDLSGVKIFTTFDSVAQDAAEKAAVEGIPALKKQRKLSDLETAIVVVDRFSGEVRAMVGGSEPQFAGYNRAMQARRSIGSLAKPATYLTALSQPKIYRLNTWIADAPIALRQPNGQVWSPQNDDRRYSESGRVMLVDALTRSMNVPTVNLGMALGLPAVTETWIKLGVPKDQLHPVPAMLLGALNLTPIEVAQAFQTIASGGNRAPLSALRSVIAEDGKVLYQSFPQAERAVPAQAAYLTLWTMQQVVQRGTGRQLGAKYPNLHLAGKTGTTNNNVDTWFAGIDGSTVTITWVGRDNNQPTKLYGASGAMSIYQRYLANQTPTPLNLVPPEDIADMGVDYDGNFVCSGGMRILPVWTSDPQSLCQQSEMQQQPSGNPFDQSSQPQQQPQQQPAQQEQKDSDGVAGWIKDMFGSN
Outline: (§2)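 Solubilized membranes from sonicated E. coli DC-0 were used. PBP binding was measured as inhibition of [14C]penicillin G binding to each PBP.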

Staphylococcus aureus [12] = experiment: In vitro antibacterial activity against Staphylococcus aureus 95(MR); assay type: functional
Outline: (§3)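 Staphylococci were tested by the standard agar dilution procedure using serial 2-fold dilutions of agent. The value is reported as the MIC.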

Serratia marcescens [13] = experiment: In vitro antibacterial activity against Serratia marcescens SM; assay type: functional
Outline: (§4)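 Serial 2-fold dilutions in the NCCLS broth microdilution method for aerobic nonfastidious organisms, with an 18-h incubation. The value is reported as the minimum inhibitory concentration (MIC).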

Streptococcus pneumoniae [14] = experiment: In vitro antibacterial activity against Streptococcus pneumoniae 6301; assay type: functional
Outline: (§5)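 Broth macrodilution with serial 2-fold dilutions in cation-supplemented Mueller-Hinton broth containing 10% goat serum. The value is reported as the MIC.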

Escherichia coli [15] = experiment: Antibacterial activity against Escherichia coli DC-O; assay type: functional; outline: as §4
Escherichia coli [16] = experiment: Concentration required for 90% inhibition against 60 kDa penicillin-binding protein 3 binding using [14C]-Pen G as the radioligand.; outline: as §2
[17] = target: T2, Peptidoglycan D,D-transpeptidase MrdA (Escherichia coli K-12) (UniProt P0AD65); experiment: Concentration required for 90% inhibition against 66 kDa penicillin-binding protein 2 binding using [14C]-Pen G as the radioligand.; outline: as §2
T2 sequence (whole entry): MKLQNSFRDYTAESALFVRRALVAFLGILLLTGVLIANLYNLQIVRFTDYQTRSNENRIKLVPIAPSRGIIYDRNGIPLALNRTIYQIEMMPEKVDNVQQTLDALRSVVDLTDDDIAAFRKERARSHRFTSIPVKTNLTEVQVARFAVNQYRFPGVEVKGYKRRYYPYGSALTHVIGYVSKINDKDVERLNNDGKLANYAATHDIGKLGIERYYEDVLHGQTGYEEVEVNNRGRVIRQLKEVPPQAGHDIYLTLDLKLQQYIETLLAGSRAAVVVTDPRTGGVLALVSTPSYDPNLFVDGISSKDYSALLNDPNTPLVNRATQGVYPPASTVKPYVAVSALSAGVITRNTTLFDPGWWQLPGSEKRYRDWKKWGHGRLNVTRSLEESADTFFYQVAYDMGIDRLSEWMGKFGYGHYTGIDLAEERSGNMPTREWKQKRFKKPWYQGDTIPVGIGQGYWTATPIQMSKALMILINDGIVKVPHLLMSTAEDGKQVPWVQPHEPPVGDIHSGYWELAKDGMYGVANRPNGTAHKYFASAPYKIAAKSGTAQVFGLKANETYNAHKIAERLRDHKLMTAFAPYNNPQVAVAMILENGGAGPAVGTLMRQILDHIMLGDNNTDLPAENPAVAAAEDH

Pseudomonas aeruginosa [18] = experiment: In vitro antibacterial activity against Pseudomonas aeruginosa 5712; assay type: functional; outline: as §4
Enterobacter cloacae [19] = experiment: In vitro antibacterial activity against Enterobacter cloacae P99; assay type: functional; outline: as §4
Klebsiella pneumoniae [20] = experiment: In vitro antibacterial activity against Klebsiella pneumoniae A; assay type: functional; outline: as §4
Escherichia coli [21] = experiment: In vitro antibacterial activity against Escherichia coli 257; assay type: functional; outline: as §4
[22] = target: T3, Penicillin-binding protein 1A (Escherichia coli K-12) (UniProt P02918); experiment: Concentration required for 90% inhibition against 90 kDa penicillin-binding protein 1a binding using [14C]-Pen G as the radioligand.; outline: as §2
T3 sequence (whole entry): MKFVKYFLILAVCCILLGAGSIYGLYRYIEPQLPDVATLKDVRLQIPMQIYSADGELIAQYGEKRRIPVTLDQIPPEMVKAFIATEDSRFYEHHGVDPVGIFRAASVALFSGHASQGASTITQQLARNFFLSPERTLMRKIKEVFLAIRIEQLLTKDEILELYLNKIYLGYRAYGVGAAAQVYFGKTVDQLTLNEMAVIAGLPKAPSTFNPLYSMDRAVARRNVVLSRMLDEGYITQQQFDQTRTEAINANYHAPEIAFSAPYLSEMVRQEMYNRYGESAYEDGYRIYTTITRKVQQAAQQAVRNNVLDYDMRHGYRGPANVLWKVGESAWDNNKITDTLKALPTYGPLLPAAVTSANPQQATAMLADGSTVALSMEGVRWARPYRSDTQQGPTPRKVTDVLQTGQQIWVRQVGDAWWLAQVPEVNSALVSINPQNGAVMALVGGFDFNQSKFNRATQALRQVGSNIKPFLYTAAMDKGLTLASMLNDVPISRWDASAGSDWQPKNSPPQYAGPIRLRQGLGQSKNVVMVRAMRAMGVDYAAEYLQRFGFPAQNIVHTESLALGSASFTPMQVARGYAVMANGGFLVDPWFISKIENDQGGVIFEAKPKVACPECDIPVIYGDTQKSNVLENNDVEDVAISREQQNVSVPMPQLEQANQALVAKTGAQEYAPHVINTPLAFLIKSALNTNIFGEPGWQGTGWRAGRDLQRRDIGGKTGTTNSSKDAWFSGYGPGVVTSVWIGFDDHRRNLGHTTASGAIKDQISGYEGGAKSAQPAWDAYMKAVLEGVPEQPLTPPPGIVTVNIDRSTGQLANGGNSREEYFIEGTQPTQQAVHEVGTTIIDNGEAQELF

Citrobacter freundii [23] = experiment: In vitro antibacterial activity against Citrobacter freundii BS 16; assay type: functional; outline: as §4
Streptococcus pyogenes [24] = experiment: In vitro antibacterial activity against Streptococcus pyogenes 4; assay type: functional; outline: as §5
Staphylococcus aureus [25] = experiment: In vitro antibacterial activity against Staphylococcus aureus Smith(MS); assay type: functional; outline: as §3
Enterobacter cloacae [26] = experiment: In vitro antibacterial activity against Enterobacter cloacae 5699; assay type: functional; outline: as §4
[27] = Pseudomonas aeruginosa, sc, read-out: ED50
[28] = Escherichia coli, sc, read-out: ED50

SMILES	ED50 (Streptococcus pneumoniae [1])	ED50 (Pseudomonas aeruginosa [2]; [27])	ED50 (Escherichia coli [3]; [28])	ED50 (Staphylococcus aureus [4])	ED50 (Klebsiella pneumoniae [5])	ED50 (Enterobacter cloacae [6])	ED50 (Serratia marcescens [7])	ED50 (Streptococcus pyogenes [8])	ED50 (Citrobacter freundii [9])	ED50 (Staphylococcus aureus [10])	MIC (Staphylococcus aureus [12])	MIC (Serratia marcescens [13])	MIC (Streptococcus pneumoniae [14])	MIC (Pseudomonas aeruginosa [18])	MIC (Enterobacter cloacae [19])	MIC (Klebsiella pneumoniae [20])	MIC (Escherichia coli [21])	MIC (Citrobacter freundii [23])	MIC (Streptococcus pyogenes [24])	MIC (Staphylococcus aureus [25])	other results
CC(C)(O/N=C(\C(=O)N[C@@H]1C(=O)N2C(C(=O)[O-])=C(C[n+]3ccccc3)CS[C@H]12)c1csc(N)n1)C(=O)O [CEFTAZIDIME]	3 mg/kg	217 mg/kg	< 0.5 mg/kg	< 2 mg/kg	< 2 mg/kg	25 mg/kg	67 mg/kg	12 mg/kg	22 mg/kg	62 mg/kg											
CO/N=C(\C(=O)N[C@@H]1C(=O)N2C(C(=O)[O-])=C(C[N+]3(C)CCN(c4c(F)cc5c(=O)c(C(=O)O)cn(CCF)c5c4F)CC3)CS[C@H]12)c1csc(N)n1	12 mg/kg	> 250 mg/kg	< 0.5 mg/kg				10 mg/kg	< 5 mg/kg			4 µg/mL (≈ 5.23 µM)	1 µg/mL (≈ 1.31 µM)	0.063 µg/mL (≈ 0.0824 µM)	32 µg/mL (≈ 41.8 µM)	0.5 µg/mL (≈ 0.654 µM)	0.5 µg/mL (≈ 0.654 µM)	0.125 µg/mL (≈ 0.163 µM)	2 µg/mL (≈ 2.62 µM)	0.125 µg/mL (≈ 0.163 µM)	4 µg/mL (≈ 5.23 µM)	Concentration [11]: > 100 µg/mL; MIC (Escherichia coli [15]): 0.2 µg/mL (≈ 0.262 µM); Concentration (Escherichia coli [16]): 0.1 µg/mL; Concentration [17]: 100 µg/mL; Concentration [22]: > 100 µg/mL; MIC (Enterobacter cloacae [26]): 0.5 µg/mL (≈ 0.654 µM)
CN1CCN(c2c(F)cc3c(=O)c(C(=O)O)cn(CCF)c3c2F)CC1 [FLEROXACIN]	> 250 mg/kg		0.25 mg/kg	0.65 mg/kg	0.3 mg/kg	< 2 mg/kg	< 2 mg/kg	> 250 mg/kg	2 mg/kg	2.8 mg/kg	0.25 µg/mL (≈ 0.677 µM)	0.25 µg/mL (≈ 0.677 µM)	8 µg/mL (≈ 21.7 µM)	4 µg/mL (≈ 10.8 µM)	0.031 µg/mL (≈ 0.0839 µM)	0.031 µg/mL (≈ 0.0839 µM)	0.031 µg/mL (≈ 0.0839 µM)	0.25 µg/mL (≈ 0.677 µM)	4 µg/mL (≈ 10.8 µM)	0.25 µg/mL (≈ 0.677 µM)	ED50 (Pseudomonas aeruginosa [2]): 14 mg/kg and 31 mg/kg; ED50 (Escherichia coli [3]): 0.26 mg/kg; MIC (Enterobacter cloacae [26]): 0.063 µg/mL (≈ 0.171 µM)
